In ChEMBL document CHEMBL4007410, “Fluorinated Chaperone-β-Cyclodextrin Formulations for β-Glucocerebrosidase Activity Enhancement in Neuronopathic Gaucher Disease” (J Med Chem, 2017):
The source made the active and inactive calls. The rule behind the calls is not given here.

Key:
[1] = molecular target: T1, Beta-galactosidase (Homo sapiens) (UniProt P16278); assay: Inhibition of human lysosomal beta-galactosidase assessed as formation of 4-methylumbelliferone from 4-methylumbelliferyl beta-D-galactopyranoside up to 200 uM by luminescence spectrophotometry
T1 sequence (whole entry): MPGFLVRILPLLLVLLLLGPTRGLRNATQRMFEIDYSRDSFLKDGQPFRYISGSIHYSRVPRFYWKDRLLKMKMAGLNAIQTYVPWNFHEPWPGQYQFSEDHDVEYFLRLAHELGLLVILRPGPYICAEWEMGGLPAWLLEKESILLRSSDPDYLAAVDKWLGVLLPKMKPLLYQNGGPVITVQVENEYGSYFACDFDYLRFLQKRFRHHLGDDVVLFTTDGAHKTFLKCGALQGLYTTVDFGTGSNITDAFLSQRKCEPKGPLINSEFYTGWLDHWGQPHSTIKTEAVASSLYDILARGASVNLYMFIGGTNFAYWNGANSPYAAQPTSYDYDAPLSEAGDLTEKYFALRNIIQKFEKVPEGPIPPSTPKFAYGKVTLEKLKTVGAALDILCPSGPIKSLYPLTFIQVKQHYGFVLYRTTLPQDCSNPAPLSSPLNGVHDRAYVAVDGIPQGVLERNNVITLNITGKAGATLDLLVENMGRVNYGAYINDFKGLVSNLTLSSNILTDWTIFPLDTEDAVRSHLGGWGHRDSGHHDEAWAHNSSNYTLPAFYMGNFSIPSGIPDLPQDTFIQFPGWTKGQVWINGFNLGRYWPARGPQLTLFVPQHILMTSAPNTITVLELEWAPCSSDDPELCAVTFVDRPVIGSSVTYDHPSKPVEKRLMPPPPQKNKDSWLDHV
Outline: (§1)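 Cells were scraped into ice-cold water (10⁶ cells/mL), sonicated and centrifuged, and protein was quantified. Lysate in 0.1% Triton X-100 was incubated at 37 °C with the matching 4-MU-conjugated glycoside in 0.1 M citrate, pH 4.5, with increasing chaperone or βCD-complex concentrations up to 200 μM. Reactions were stopped with glycine-NaOH, pH 10.7, and read at ex 340/em 460 nm.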

[2] = molecular target: T2, Lysosomal alpha-mannosidase (Homo sapiens) (UniProt O00754); assay: Inhibition of human lysosomal alpha-mannosidase assessed as formation of 4-methylumbelliferone from 4-methylumbelliferyl alpha-D-glucopyranoside up to 200 uM by luminescence spectrophotometry; outline: as §1
T2 sequence (whole entry): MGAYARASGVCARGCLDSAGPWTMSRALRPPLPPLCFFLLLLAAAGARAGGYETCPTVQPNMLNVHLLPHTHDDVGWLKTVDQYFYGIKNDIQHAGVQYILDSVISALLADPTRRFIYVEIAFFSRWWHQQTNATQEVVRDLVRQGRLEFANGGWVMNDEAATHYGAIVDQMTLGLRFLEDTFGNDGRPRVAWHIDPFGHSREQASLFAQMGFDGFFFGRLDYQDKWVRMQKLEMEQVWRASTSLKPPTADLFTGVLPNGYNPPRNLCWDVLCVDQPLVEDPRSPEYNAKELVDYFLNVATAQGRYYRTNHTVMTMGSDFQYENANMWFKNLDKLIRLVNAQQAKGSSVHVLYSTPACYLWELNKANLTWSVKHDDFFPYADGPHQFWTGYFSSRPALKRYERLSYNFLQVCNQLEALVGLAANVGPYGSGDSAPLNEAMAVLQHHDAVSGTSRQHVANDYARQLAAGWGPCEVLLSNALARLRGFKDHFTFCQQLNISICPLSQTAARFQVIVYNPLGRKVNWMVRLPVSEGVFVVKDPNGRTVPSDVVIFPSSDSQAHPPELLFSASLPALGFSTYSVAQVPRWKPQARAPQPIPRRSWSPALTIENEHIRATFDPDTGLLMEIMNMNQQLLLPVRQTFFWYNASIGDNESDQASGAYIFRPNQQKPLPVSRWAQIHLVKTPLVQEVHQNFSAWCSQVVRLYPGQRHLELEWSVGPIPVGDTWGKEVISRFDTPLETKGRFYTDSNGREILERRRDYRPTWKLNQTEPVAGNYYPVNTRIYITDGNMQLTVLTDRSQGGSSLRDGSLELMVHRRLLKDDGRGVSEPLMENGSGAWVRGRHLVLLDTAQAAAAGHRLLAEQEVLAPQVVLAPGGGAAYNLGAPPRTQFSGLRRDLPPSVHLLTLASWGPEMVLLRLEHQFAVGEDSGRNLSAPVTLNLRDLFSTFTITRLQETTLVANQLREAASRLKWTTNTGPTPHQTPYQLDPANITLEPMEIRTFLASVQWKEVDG

Helix pomatia = assay: Inhibition of Helix pomatia beta-mannosidase at 2 mM using beta-D-glycopyranoside after 10 to 30 mins in presence of beta-cyclodextrin by spectrophotometry
Outline: (§2)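 Commercial glycosidases were assayed with o-nitrophenyl (E. coli β-galactosidase) or p-nitrophenyl glycoside substrate near KM. Buffer was phosphate, or phosphate-citrate for mannosidases and amyloglucosidase, at each enzyme's optimal pH. Enzyme was added last. Incubation ran 10-30 min at 37 °C (55 °C for amyloglucosidase), then was quenched with 1 M Na2CO3 and read at A405. Free compounds were tested up to 1 mM; 1:1 βCD complexes up to 2 mM.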

Saccharomyces cerevisiae = assay: Inhibition of yeast alpha-glucosidase at 2 mM using beta-D-glycopyranoside after 10 to 30 mins in presence of beta-cyclodextrin by spectrophotometry; outline: as §2
[3] = Solubility of the compound in presence of beta-cyclodextrin; format: physicochemical
[4] = molecular target: T3, Lysosomal acid glucosylceramidase (Homo sapiens, UniProt P04062); assay: Inhibition of human GCase assessed as formation of 4-methylumbelliferone from […] at pH 7 by luminescence spectrophotometry
T3 sequence (P04062 whole entry): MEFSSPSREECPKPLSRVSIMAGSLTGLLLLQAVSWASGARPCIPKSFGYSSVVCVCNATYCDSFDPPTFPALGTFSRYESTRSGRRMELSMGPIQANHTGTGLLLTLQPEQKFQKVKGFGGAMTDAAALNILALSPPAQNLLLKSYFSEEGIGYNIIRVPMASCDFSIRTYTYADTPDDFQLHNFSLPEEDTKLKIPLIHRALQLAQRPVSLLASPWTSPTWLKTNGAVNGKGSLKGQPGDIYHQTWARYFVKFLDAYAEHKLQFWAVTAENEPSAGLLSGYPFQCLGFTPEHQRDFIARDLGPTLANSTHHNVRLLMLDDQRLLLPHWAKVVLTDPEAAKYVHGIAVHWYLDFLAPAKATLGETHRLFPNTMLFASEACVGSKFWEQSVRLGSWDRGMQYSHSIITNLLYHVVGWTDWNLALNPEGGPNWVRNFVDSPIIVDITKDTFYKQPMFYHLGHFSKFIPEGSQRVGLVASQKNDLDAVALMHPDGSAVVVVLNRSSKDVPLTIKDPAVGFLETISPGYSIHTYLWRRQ

| inhibition [1] | inhibition [2] | inhibition (Helix pomatia) | inhibition (Saccharomyces cerevisiae) | solubility [3] | Ki [4] [µM] | SMILES |
| --- | --- | --- | --- | --- | --- | --- |
| inactive | inactive | inactive | inactive | Soluble | 4.1 | O=C(CCC(F)(F)C(F)(F)C(F)(F)C(F)(F)C(F)(F)C(F)(F)F)NCCCCCCCCCNC(=S)N1[C@@H]2CO[C@H]1[C@H](O)[C@@H](O)[C@@H]2O |
| inactive | inactive | inactive | inactive | Soluble | 35 | O=C(CCC(F)(F)C(F)(F)C(F)(F)C(F)(F)F)NCCCCNC(=S)N1[C@@H]2CO[C@H]1[C@H](O)[C@@H](O)[C@@H]2O |
| inactive | inactive | inactive | inactive | Soluble | 11.9 | O=C(CCC(F)(F)C(F)(F)C(F)(F)C(F)(F)C(F)(F)C(F)(F)F)NCCCCNC(=S)N1[C@@H]2CO[C@H]1[C@H](O)[C@@H](O)[C@@H]2O |
| inactive | inactive | inactive | inactive | Soluble | 9.3 | O=C(CCC(F)(F)C(F)(F)C(F)(F)C(F)(F)F)NCCCCCCCCCNC(=S)N1[C@@H]2CO[C@H]1[C@H](O)[C@@H](O)[C@@H]2O |
